Legend:
[1] = biological target: Cholesterol 24-hydroxylase (Homo sapiens, UniProt Q9Y6A2); experiment: Inhibition of full length N-terminal his6-tagged human CH24H (28 to 494 residues) expressed in Escherichia coli DH5alpha using [14C] cholesterol as substrate preincubated for 15 mins followed by substrate addition and measured after 5 min in presence of beta-NADPH
CYP3A4 = CYP3A4 (Homo sapiens, UniProt P08684); experiment: Inhibition of CYP3A4 (unknown origin) at 10 uM using testosterone as substrate incubated for 60 mins by LC-MS/MS analysis relative to control; assay type: ADME; details: probe testosterone
Summary of the method: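 CYP3A4-expressing microsomes in 50 mmol/L phosphate buffer (pH 7.4) with an NADPH-generating system (MgCl2, β-NADP+, glucose-6-phosphate, G6P dehydrogenase). Testosterone was the substrate and test compound was 10 µmol/L, with final solvent at 0.5%. Incubated 60 min, stopped with acetonitrile, and 6β-hydroxytestosterone read by LC/MS/MS. Run in triplicate; reported as % activity remaining versus an inhibitor-free control.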

[2] = Metabolic stability in human liver microsome assessed as clearance at 1 uM incubated for 15 to 30 mins in presence of NADPH by LC-MS/MS analysis; assay type: ADME; details: liver microsomes, time 15-30 min, read-out: CLH
Summary of the method: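 Human liver microsomes (0.2 mg protein/mL) were mixed with compound (1 µM) in phosphate buffer (pH 7.4) and started with an NADPH-generating system. Incubated at 37 °C for 15 and 30 min, with zero-time samples as controls, then stopped with acetonitrile. Remaining compound in the supernatant was measured by LC/MS/MS.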

[3] = Inhibition of cortisol synthesis in human NCI-H295R cells by Enzyme immunoassay; assay type: functional, cell-based
Summary of the method: (§1)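 H295R adrenocortical cells grown in DMEM/F12 with 2.5% Nu-serum and 1% ITS-plus, seeded at 5×10^4 per well for three nights, then primed two nights with 20 µM forskolin. Cells washed, then exposed overnight to compound in DMEM/F12 with 1% ITS-plus and 20 µM forskolin. Cortisol, testosterone, aldosterone and corticosterone in the supernatant measured by competitive EIA against a calibration curve; triplicate, mean ± SEM.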

[4] = Inhibition of corticosterone synthesis in human NCI-H295R cells by Enzyme immunoassay; assay type: functional, cell-based; summary of the method: as §1
[5] = Inhibition of aldosterone synthesis in human NCI-H295R cells by Enzyme immunoassay; assay type: functional, cell-based; summary of the method: as §1
[6] = Inhibition of testosterone synthesis in human NCI-H295R cells by Enzyme immunoassay; assay type: functional, cell-based; summary of the method: as §1

Chain of Cholesterol 24-hydroxylase (Q9Y6A2 whole entry, the tested form may be a part): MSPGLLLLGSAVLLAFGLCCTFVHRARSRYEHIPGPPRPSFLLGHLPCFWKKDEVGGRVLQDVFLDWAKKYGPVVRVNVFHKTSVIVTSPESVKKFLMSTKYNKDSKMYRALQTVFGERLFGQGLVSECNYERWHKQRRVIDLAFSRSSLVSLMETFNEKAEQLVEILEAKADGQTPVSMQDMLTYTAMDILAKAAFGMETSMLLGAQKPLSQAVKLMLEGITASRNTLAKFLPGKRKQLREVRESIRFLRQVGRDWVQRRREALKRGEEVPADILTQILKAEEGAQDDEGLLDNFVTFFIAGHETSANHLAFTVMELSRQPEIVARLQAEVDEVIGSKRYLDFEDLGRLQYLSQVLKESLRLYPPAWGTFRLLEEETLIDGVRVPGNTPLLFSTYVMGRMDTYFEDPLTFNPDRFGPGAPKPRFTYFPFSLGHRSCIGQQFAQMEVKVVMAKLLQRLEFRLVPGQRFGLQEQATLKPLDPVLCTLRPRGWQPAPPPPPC
Chain of CYP3A4 (P08684 whole entry): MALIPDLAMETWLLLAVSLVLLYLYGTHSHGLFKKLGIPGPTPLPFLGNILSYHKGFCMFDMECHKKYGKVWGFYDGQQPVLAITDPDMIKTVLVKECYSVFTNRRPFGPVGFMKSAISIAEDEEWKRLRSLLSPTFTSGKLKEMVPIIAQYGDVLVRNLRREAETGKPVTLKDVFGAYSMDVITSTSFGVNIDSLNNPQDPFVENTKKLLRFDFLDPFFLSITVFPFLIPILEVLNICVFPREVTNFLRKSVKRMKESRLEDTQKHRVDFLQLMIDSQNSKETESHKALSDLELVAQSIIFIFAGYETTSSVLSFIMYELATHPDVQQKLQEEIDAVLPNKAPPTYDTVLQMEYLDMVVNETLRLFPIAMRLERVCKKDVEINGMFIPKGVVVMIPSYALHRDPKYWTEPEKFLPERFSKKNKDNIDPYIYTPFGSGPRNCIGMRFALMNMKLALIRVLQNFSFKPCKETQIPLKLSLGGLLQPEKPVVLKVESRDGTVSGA

Compound | IC50 [1] [nM] | inhibition at 1 h, 10 µM (CYP3A4) [%] | other results
Cc1ccc(-c2ccnc(C)c2)c(C(=O)N2CCC(O)(Cc3ccccc3)CC2)c1 | > 10000 | 60 | –
O=C(c1cccnc1-c1ccncn1)N1CCC(O)(Cc2ccccc2)CC1 | 19 | 13 | microsomal CLint at 1 µM [2]: 17 µL/min/mg
O=C(c1ccccc1-c1ccncc1)N1CCC(O)(Cc2ccccn2)CC1 | 21 | 18 | microsomal CLint at 1 µM [2]: 22 µL/min/mg
O=C(c1ccccc1-c1ccncc1)N1CCC(O)(Cc2ccccc2)CC1 | 7.9 | 45 | microsomal CLint at 1 µM [2]: 120 µL/min/mg
O=C(c1cc(Cl)ccc1-c1ccncc1)N1CCC(O)(Cc2ccccc2)CC1 | 2.4 | 75 | –
O=C(c1cc(F)ccc1-c1ccncc1)N1CCC(O)(Cc2ccccc2)CC1 | 6.1 | 55 | –
CC(=O)N1CCN(c2ccc(OCC3COC(Cn4ccnc4)(c4ccc(Cl)cc4Cl)O3)cc2)CC1 (configuration not stated) [KETOCONAZOLE] | – | – | IC50 [3]: 440 nM; IC50 [4]: 2500 nM; IC50 [5]: 1400 nM; IC50 [6]: 340 nM
O=C(c1ccccc1-c1ccncn1)N1CCC(O)(Cc2ccccc2)CC1 | 4.3 | 17 | microsomal CLint at 1 µM [2]: 70 µL/min/mg
COc1ccc(-c2ccncc2)c(C(=O)N2CCC(O)(Cc3ccccc3)CC2)c1 | 4.7 | 67 | –
Cc1ccc(-c2ccncc2)c(C(=O)N2CCN(Cc3ccccc3)CC2)c1 | 93 | – | –
Cc1ccc(-c2ccncc2)c(C(=O)N2CCN(Cc3ccccc3)C(=O)C2)c1 | 89 | – | –
Cc1cccc(-c2ccncc2)c1C(=O)N1CCC(O)(Cc2ccccc2)CC1 | 7.8 | 71 | –
CCC1(O)CCN(C(=O)c2cc(C)ccc2-c2ccncc2)CC1 | 540 | – | –
Cc1ccc(-c2ccncc2)c(C(=O)N2CCC(O)CC2)c1 | 7700 | – | –
COC1(Cc2ccccc2)CCN(C(=O)c2cc(C)ccc2-c2ccncc2)CC1 | 74 | – | –
Cc1ccc(-c2ccncc2)c(C(=O)N2CCC(O)(c3ccccc3)CC2)c1 | 1200 | – | –
